Experimental data published in ChEMBL document CHEMBL1811814, “Synthesis and evaluation of indole, pyrazole, chromone and pyrimidine based conjugates for tumor growth inhibitory activities--development of highly efficacious cytotoxic agents” (Eur J Med Chem, 2010).

Tests used:
Assay type in all cases: functional
Set-up in all cases: scale not given: the % may be the effect or the level left
HOP-92 = assay: Growth inhibition of human HOP92 cells assessed tumor cell growth at 10^-5 M
Summary of the method: (§1)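 NCI 60-human-tumor-cell-line panel screen. Each compound was tested at a single concentration of 10^-5 M, and percent growth of tumor cells was recorded for each cell line. Growth inhibition was expressed from these percent-growth values.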

MOLT-4 = assay: Growth inhibition of human MOLT4 cells assessed tumor cell growth at 10^-5 M; summary of the method: as §1
EKVX = assay: Growth inhibition of human EKVX cells assessed tumor cell growth at 10^-5 M; summary of the method: as §1
UACC-257 = assay: Growth inhibition of human UACC257 cells assessed tumor cell growth at 10^-5 M
Summary of the method: (§2)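 Single-dose screen at 10^-5 M across the 60 human tumor cell line panel, run to NCI standards. The value is the percent growth of each cell line in the presence of compound. Compounds active at this dose moved on to five-concentration testing (10^-4 to 10^-8 M).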

NCI/ADR-RES = assay: Growth inhibition of human NCI/ADR-RES cells assessed tumor cell growth at 10^-5 M; summary of the method: as §1
HCC 2998 = assay: Growth inhibition of human HCC2998 cells assessed tumor cell growth at 10^-5 M; summary of the method: as §1
OVCAR-5 = assay: Growth inhibition of human OVCAR5 cells assessed tumor cell growth at 10^-5 M; summary of the method: as §1
NCI-H23 = assay: Growth inhibition of human NCI-H23 cells assessed tumor cell growth at 10^-5 M; summary of the method: as §1
NCI-H226 = assay: Growth inhibition of human NCI-H226 cells assessed tumor cell growth at 10^-5 M; summary of the method: as §1
BT-549 = assay: Growth inhibition of human BT549 cells assessed tumor cell growth at 10^-5 M; summary of the method: as §1
ACHN = assay: Growth inhibition of human ACHN cells assessed tumor cell growth at 10^-5 M; summary of the method: as §1
OVCAR-8 = assay: Growth inhibition of human OVCAR8 cells assessed tumor cell growth at 10^-5 M; summary of the method: as §1
DU-145 = assay: Growth inhibition of human DU145 cells assessed tumor cell growth at 10^-5 M; summary of the method: as §1
786-0 = assay: Growth inhibition of human 786-0 cells assessed tumor cell growth at 10^-5 M; summary of the method: as §1
UO-31 = assay: Growth inhibition of human UO31 cells assessed tumor cell growth at 10^-5 M; summary of the method: as §2
SF-539 = assay: Growth inhibition of human SF539 cells assessed tumor cell growth at 10^-5 M; summary of the method: as §1
HCT-15 = assay: Growth inhibition of human HCT15 cells assessed tumor cell growth at 10^-5 M; summary of the method: as §1
SK-MEL-2 = assay: Growth inhibition of human SK-MEL-2 cells assessed tumor cell growth at 10^-5 M; summary of the method: as §1
M14 = assay: Growth inhibition of human M14 cells assessed tumor cell growth at 10^-5 M; summary of the method: as §1
[1] = Growth inhibition of human […] cells assessed tumor cell growth at 10^-5 M; summary of the method: as §1
SF-268 = assay: Growth inhibition of human SF268 cells assessed tumor cell growth at 10^-5 M; summary of the method: as §1
OVCAR-4 = assay: Growth inhibition of human OVCAR4 cells assessed tumor cell growth at 10^-5 M; summary of the method: as §1
HT-29 = assay: Growth inhibition of human HT-29 cells assessed tumor cell growth at 10^-5 M; summary of the method: as §1
OVCAR-3 = assay: Growth inhibition of human OVCAR3 cells assessed tumor cell growth at 10^-5 M; summary of the method: as §1
KM12 = assay: Growth inhibition of human KM12 cells assessed tumor cell growth at 10^-5 M; summary of the method: as §1
SNB-19 = assay: Growth inhibition of human SNB19 cells assessed tumor cell growth at 10^-5 M; summary of the method: as §2
CCRF-CEM = assay: Growth inhibition of human CCRF-CEM cells assessed tumor cell growth at 10^-5 M; summary of the method: as §1
SF-295 = assay: Growth inhibition of human SF295 cells assessed tumor cell growth at 10^-5 M; summary of the method: as §1
MDA-MB-231 = assay: Growth inhibition of human MDA-MB-231 cells assessed tumor cell growth at 10^-5 M; summary of the method: as §1
UACC-62 = assay: Growth inhibition of human UACC62 cells assessed tumor cell growth at 10^-5 M; summary of the method: as §2
MDA-MB-468 = assay: Growth inhibition of human MDA-MB-468 cells assessed tumor cell growth at 10^-5 M; summary of the method: as §1
SK-OV-3 = assay: Growth inhibition of human SKOV3 cells assessed tumor cell growth at 10^-5 M; summary of the method: as §1
K562 = assay: Growth inhibition of human K562 cells assessed tumor cell growth at 10^-5 M; summary of the method: as §1
LOX IMVI = assay: Growth inhibition of human LOXIMVI cells assessed tumor cell growth at 10^-5 M; summary of the method: as §1
MDA-MB-435 = assay: Growth inhibition of human MDA-MB-435 cells assessed tumor cell growth at 10^-5 M; summary of the method: as §1
SK-MEL-5 = assay: Growth inhibition of human SK-MEL-5 cells assessed tumor cell growth at 10^-5 M; summary of the method: as §1
NCI-H460 = assay: Growth inhibition of human NCI-H460 cells assessed tumor cell growth at 10^-5 M; summary of the method: as §1
HCT-116 = assay: Growth inhibition of human HCT116 cells assessed tumor cell growth at 10^-5 M; summary of the method: as §1
Malme-3M = assay: Growth inhibition of human MALME-3M cells assessed tumor cell growth at 10^-5 M; summary of the method: as §1
NCI-H322M = assay: Growth inhibition of human NCI-H322M cells assessed tumor cell growth at 10^-5 M; summary of the method: as §1
COLO 205 = assay: Growth inhibition of human COLO205 cells assessed tumor cell growth at 10^-5 M; summary of the method: as §1
A498 = assay: Growth inhibition of human A498 cells assessed tumor cell growth at 10^-5 M; summary of the method: as §1
SN12C = assay: Growth inhibition of human SN12C cells assessed tumor cell growth at 10^-5 M; summary of the method: as §1
A549 = assay: Growth inhibition of human A549 cells assessed tumor cell growth at 10^-5 M; summary of the method: as §1
HOP-62 = assay: Growth inhibition of human HOP62 cells assessed tumor cell growth at 10^-5 M; summary of the method: as §1
CAKI-1 = assay: Growth inhibition of human Caki1 cells assessed tumor cell growth at 10^-5 M; summary of the method: as §1
SNB-75 = assay: Growth inhibition of human SNB75 cells assessed tumor cell growth at 10^-5 M; summary of the method: as §2
MCF7 = assay: Growth inhibition of human MCF7 cells assessed tumor cell growth at 10^-5 M; summary of the method: as §1
HL-60(TB) = assay: Growth inhibition of human HL-60(TB) cells assessed tumor cell growth at 10^-5 M
Summary of the method: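 HL-60(TB), part of the 60-line panel, tested at a single concentration of 10^-5 M. The read-out is percent tumor cell growth relative to untreated growth.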

RXF 393 = assay: Growth inhibition of human RXF393 cells assessed tumor cell growth at 10^-5 M; summary of the method: as §1
T47D = assay: Growth inhibition of human T47D cells assessed tumor cell growth at 10^-5 M; summary of the method: as §2
U-251 = assay: Growth inhibition of human U251 cells assessed tumor cell growth at 10^-5 M; summary of the method: as §2

SMILES: CC1=NN(c2cccc(Cl)c2)C(=O)/C1=C\c1c[nH]c2ccccc12
- Activity (HOP-92): 72.8%
- Activity (MOLT-4): 159.76%
- Activity (EKVX): 79.28%
- Activity (UACC-257): 122.98%
- Activity (NCI/ADR-RES): 101.48%
- Activity (HCC 2998): 88.48%
- Activity (OVCAR-5): 98.5%
- Activity (NCI-H23): 117.91%
- Activity (NCI-H226): 76.77%
- Activity (BT-549): 117.3%
- Activity (ACHN): 84.34%
- Activity (OVCAR-8): 107.69%
- Activity (DU-145): 121.25%
- Activity (786-0): 98.46%
- Activity (UO-31): 88.75%
- Activity (SF-539): 100.44%
- Activity (HCT-15): 103.61%
- Activity (SK-MEL-2): 120.43%
- Activity (M14): 99.91%
- Activity [1]: 103.27%
- Activity (SF-268): 107.91%
- Activity (OVCAR-4): 104.32%
- Activity (HT-29): 114.3%
- Activity (OVCAR-3): 105.19%
- Activity (KM12): 106.96%
- Activity (SNB-19): 111.33%
- Activity (CCRF-CEM): 142.91%
- Activity (SF-295): 116.2%
- Activity (MDA-MB-231): 72.74%
- Activity (UACC-62): 83.26%
- Activity (MDA-MB-468): 104.9%
- Activity (SK-OV-3): 99.61%
- Activity (K562): 128.85%
- Activity (LOX IMVI): 99.88%
- Activity (MDA-MB-435): 108.89%
- Activity (SK-MEL-5): 102.28%
- Activity (NCI-H460): 109.9%
- Activity (HCT-116): 101.89%
- Activity (Malme-3M): 114.52%
- Activity (NCI-H322M): 106.34%
- Activity (COLO 205): 122.84%
- Activity (A498): 100.75%
- Activity (SN12C): 200.78%
- Activity (A549): 109.06%
- Activity (HOP-62): 83.26%
- Activity (CAKI-1): 155.88%
- Activity (SNB-75): 91.42%
- Activity (MCF7): 76.22%
- Activity (HL-60(TB)): 124.41%
- Activity (RXF 393): 99.54%
- Activity (T47D): 83.89%
- Activity (U-251): 103.49%
